Sampled rows, rich in hits. Any-hit rate of the full collection: about 4.5%.
OX1R antag-1 = antagonists of human orexin 1 receptor (OX1R) | O43613 | OX1R-expressing cells, FRET antagonist read-out | inhibition, % at 6.6 µM | actives 1.8% (n = 330,000) | AID 485270; in the data active = inhibition mostly above about 38%, no sharp cut-off; inactive = mostly below about 40%
Target sequence (O43613 whole entry, looked up): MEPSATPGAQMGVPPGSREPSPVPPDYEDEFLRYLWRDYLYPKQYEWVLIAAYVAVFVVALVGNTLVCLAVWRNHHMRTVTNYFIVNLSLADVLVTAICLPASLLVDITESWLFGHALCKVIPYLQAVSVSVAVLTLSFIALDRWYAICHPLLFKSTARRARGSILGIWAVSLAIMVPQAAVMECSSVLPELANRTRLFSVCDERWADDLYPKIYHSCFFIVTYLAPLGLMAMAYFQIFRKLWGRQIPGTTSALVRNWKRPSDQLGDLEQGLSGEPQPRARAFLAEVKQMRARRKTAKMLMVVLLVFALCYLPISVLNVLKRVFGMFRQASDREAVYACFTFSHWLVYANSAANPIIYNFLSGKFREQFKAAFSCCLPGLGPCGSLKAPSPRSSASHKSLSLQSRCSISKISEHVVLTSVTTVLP
GPR7 antagonist = blocks human GPR7 receptor signaling. P48145. GPR7-expressing cells, fluorescence antagonist assay. inhibition, % at 4.4 µM. actives 1.1% (n = 290,000). AID 1861; in the data active = inhibition above about 16%, passing the limit was not always enough;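 note: cells stimulated with the agonist NPW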
Target sequence (P48145 whole entry, looked up): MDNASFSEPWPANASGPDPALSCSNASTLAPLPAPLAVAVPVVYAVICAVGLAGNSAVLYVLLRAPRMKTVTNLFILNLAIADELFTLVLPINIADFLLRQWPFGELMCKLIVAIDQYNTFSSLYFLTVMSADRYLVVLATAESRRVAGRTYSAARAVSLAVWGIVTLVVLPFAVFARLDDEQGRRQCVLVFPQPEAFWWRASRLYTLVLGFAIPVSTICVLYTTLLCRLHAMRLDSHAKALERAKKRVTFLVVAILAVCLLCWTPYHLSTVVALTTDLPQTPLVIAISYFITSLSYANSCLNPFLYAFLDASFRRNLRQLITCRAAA
TAAR1 antagonist = antagonists of human TAAR1. actives 1.5% (n = 360,000). inhibition, % at 3 µM. Q96RJ0. AID 624466. CHO RD-HGA16 TAAR1, Fluo-8 calcium fluorescence, antagonist;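 active = inhibition above a per-plate cutoff, the mean inhibition of test compounds on that plate plus 3 SD, cut at about 49% in these data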
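test system = CHO RD-HGA16 cells bearing hTAAR1 | replication = singlicate | controls = DMSO-only wells and EC80 β-PEA-stimulated wells | reagent = EC80 β-phenethylamine stimulus | read-out basis = percent inhibition of PEA-evoked calcium signal, max/basal emission ratio | schedule = seeding 17-24 h prior, 75-min 37 °C, 30-min RT dye loading | signal = kinetic Fluo-8 calcium fluorescence measurement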
OX1R antag-2 = antagonists of human orexin 1 receptor; O43613; CHO/OX1R cells, Fluo-8 calcium fluorescence, orexin A; inhibition, % at 5 µM; actives 0.43% (n = 330,000); AID 434989;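 active = inhibition above its plate's threshold, mean inhibition of all tested compounds on the plate plus 3 SD, cut at about 37% in these data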
CHO parental Ca = counter-screen: ATP calcium response change in parental CHO cells | parental CHO-K1, ATP-induced calcium, Fluo-8 fluorescence | inhibition, % at 5.6 µM | actives 0.63% (n = 330,000) | AID 463079;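 active = inhibition above that plate's mean sample inhibition plus 3 SD, cut at about 26% in these data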
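Assay system: untransfected parental CHO cell line. Also added: ATP agonist challenge. Dosing: one dose, 5.6 µM nominal. Measured by: Fluo-8 fluorescence. Read-out: % inhibition. Benchmarks: ATP wells versus no-ATP DMSO wells. Repeats: no replicates.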
TAAR1 agonist = human TAAR1 agonism | Q96RJ0 | CHO RD-HGA16 TAAR1, Fluo-8 calcium fluorescence; vehicle wells 0%, saturating PEA agonist 100% | activation, % at 3 µM | actives 0.99% (n = 360,000) | AID 624467;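 active = activation above the mean activation of all test compounds in the run plus 3 SD, cut at about 38% in these data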
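Benchmarks: low control DMSO, high control PEA (EC100); System: CHO RD-HGA16 cells carrying human TAAR1 plus Gα16; Detection: Fluo-8 fluorescence, 5 s baseline then 140 s kinetic read; Schedule: 17-24 h plating, Fluo-8 75 min 37 °C, 30 min RT; Read-out basis: % activation from peak over basal fluorescence ratio, DMSO-to-PEA scaled.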
GPR7 antag cf = human GPR7 antagonism, confirmation assay; shares compounds with GPR7 antagonist; GPR7-expressing cells, calcium fluorescence antagonist mode; inhibition, % at 4.4 µM; actives 52% (n = 2,400); AID 1952; in the data active = inhibition above about 24%;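 note: stimulated with the GPR7 agonist NPW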
MCHR1 antagonist = MCHR1 (human) antagonism in GPR7 counter-screen; shares compounds with GPR7 antagonist; MCHR1-expressing cells, fluorescence antagonist assay; inhibition, % at 4.4 µM; actives 62% (n = 2,400); AID 2148; in the data active = inhibition above about 22%
Each line names hits and unclear results; the compound was inactive in the other large screens (follow-up assays come after a bar, where shown).

CC(C)c1ccc(NC(=O)C(c2ccc3c(c2)OCO3)N2CCCCC2)cc1 (stereo unspecified)	GPR7 antagonist 24 | GPR7 antag cf inactive | MCHR1 antagonist 40
CC1=C(C(=O)Nc2ccccc2C(=O)N2CCN(c3ccccc3)CC2)SCCO1	none (no result: OX1R antag-1, GPR7 antagonist, OX1R antag-2, CHO parental Ca)
COc1ccc(CNC(=O)CSc2nnc(C)c(=O)[nH]2)cc1	GPR7 antagonist 25.3 | GPR7 antag cf inactive | MCHR1 antagonist inactive
Cc1ccccc1Nc1nc(NCc2ccco2)c2ccccc2n1	GPR7 antagonist 27.0 | GPR7 antag cf inactive | MCHR1 antagonist 63.0
Cc1ccc2c(c1)N(CC(=O)NC1CCCC1)C(=O)CO2	none
CC(=O)N=C1SC2CS(=O)(=O)CC2N1c1cccc(Cl)c1Cl (stereo unspecified)	none
Cc1cccc(C)c1NC(=O)C1(C)CCC(=O)N1C1CCN(Cc2ccccc2)CC1 (stereo unspecified)	none (no result: OX1R antag-1, GPR7 antagonist, OX1R antag-2, CHO parental Ca)
CNCc1cc(Br)c(OCC(=O)Nc2ccccc2OC)c(OC)c1	none
N#Cc1cccc(C=C(C(=O)c2ccccc2)c2ccccc2)c1	none (no result: OX1R antag-1, GPR7 antagonist, OX1R antag-2, CHO parental Ca)
C=CCOc1ccc(CN(C)CC(=O)Nc2ccc3c(c2)CCC3)cc1	GPR7 antagonist 24 | GPR7 antag cf inactive | MCHR1 antagonist 33
Cc1ccc(S(=O)(=O)N2CCCC2C(=O)NCc2ccccc2Cl)cc1 (stereo unspecified)	none
Cc1ccc(N(C(=O)c2csnn2)C(C(=O)NCc2ccccc2)c2ccccn2)cc1 (stereo unspecified)	none
CCN(c1cccc(C)c1)S(=O)(=O)c1cccc2nsnc12	GPR7 antagonist 23 | GPR7 antag cf inactive | MCHR1 antagonist 39
Cc1sc2nc[nH]c(=S)c2c1-c1ccccc1	GPR7 antagonist 27 | GPR7 antag cf inactive | MCHR1 antagonist inactive
CC(C)(C)NC(=O)CN(C(=O)CNS(=O)(=O)c1ccccc1)c1ccc2c(c1)OCCO2	none
O=C(Nc1cc(Sc2ccccn2)cc([N+](=O)[O-])c1)c1cccc(Cl)c1	none
COC(=O)c1cc(C(=O)N2CCN(c3cccc(Cl)c3)CC2)cc([N+](=O)[O-])c1	none
Cc1ccc(-c2csc3ncnc(N4CCN(C(=O)c5ccccc5)CC4)c23)cc1	GPR7 antagonist 29, TAAR1 antagonist 50 | GPR7 antag cf 36 | MCHR1 antagonist 53
CCC(=O)c1cn(CC(=O)Nc2ccccc2Cl)c2ccccc12	GPR7 antagonist 26.0 | GPR7 antag cf inactive | MCHR1 antagonist inactive
O=C(C(=O)N1CCN(S(=O)(=O)c2ccc(Cl)cc2)CC1)c1cccc(C(F)(F)F)c1	none (no result: OX1R antag-1, GPR7 antagonist, OX1R antag-2, CHO parental Ca)
CCOC(=O)C1(Cc2ccc(OC)cc2)CCN(C(=O)c2cc(C)on2)CC1	GPR7 antagonist 25 | GPR7 antag cf inactive | MCHR1 antagonist inactive
CCOc1ccc(NC(=O)N2CCC(c3nc4ccccc4[nH]3)CC2)cc1	none
Cc1ccc(NC(=O)COc2ccccc2CNC(C)(C)CC(C)(C)C)cc1	GPR7 antagonist 24.7, TAAR1 agonist 45.5 | GPR7 antag cf 35.5 | MCHR1 antagonist 46.3
Cc1oc2c(C)c(O)ccc2c(=O)c1-c1cnn(-c2ccccc2)c1	GPR7 antagonist 28 | GPR7 antag cf inactive | MCHR1 antagonist inactive
c1ccc(N/N=C(\Cc2nc3ccccc3[nH]2)c2ccccc2)cc1	none
Cn1c(=O)c(=O)n(C)c2cc(S(=O)(=O)N3CC(=O)N(CCc4ccccc4)C(=O)C3)ccc21	GPR7 antagonist 23 | GPR7 antag cf inactive | MCHR1 antagonist inactive
NC(=O)c1c(N)sc2c1CCCC2	GPR7 antagonist 23 | GPR7 antag cf inactive | MCHR1 antagonist inactive
Cc1cc(NC(=O)CCc2ccc(S(=O)(=O)N3CCOCC3)cc2)n(-c2ccccc2)n1	GPR7 antagonist 30 | GPR7 antag cf inactive | MCHR1 antagonist inactive
CC1(C)Cc2c(C#N)c(N)n(-c3ccccc3)c(=S)c2CO1	GPR7 antagonist 92 | GPR7 antag cf inactive | MCHR1 antagonist inactive
CCN(CC)S(=O)(=O)c1cc(C(=O)OC)ccc1Cl	GPR7 antagonist 37 | GPR7 antag cf inactive | MCHR1 antagonist inactive
CC(=O)NCCn1c(SCc2cc(F)ccc2F)nc2ccccc2c1=O	GPR7 antagonist 33 | GPR7 antag cf inactive | MCHR1 antagonist inactive
CCOC(=O)c1oc2ccccc2c1COC(=O)CNC(=O)c1cc(OC)c(OC)c(OC)c1	none (no result: GPR7 antagonist)
Cc1ccccc1NC(=O)C1CCCN(c2ncnc3onc(-c4ccc(F)cc4)c23)C1 (stereo unspecified)	GPR7 antagonist 27.8 | GPR7 antag cf 28.2 | MCHR1 antagonist inactive
O=C(NNC(=S)NC(=O)c1ccc(F)cc1)c1ccncc1	none (no result: GPR7 antagonist)
CN(CC(=O)Nc1ccccc1Br)C(=O)CCc1ccccc1	GPR7 antagonist 23 | GPR7 antag cf inactive | MCHR1 antagonist inactive
CC1(C)NC(=O)N(CC(=O)N2CCN(S(=O)(=O)c3ccccc3C(F)(F)F)CC2)C1=O	none (no result: GPR7 antagonist)
COc1cccc(NC(=O)C(=O)N/N=C/c2cc(C)n(-c3ccc(Cl)c(Cl)c3)c2C)c1	none
COC(=O)C(Cc1ccc(O)cc1)N1Cc2ccccc2C1=O (stereo unspecified)	none
Nc1nc(Cl)cc(N2CCCC2)n1	none
COc1ccc(NC(=O)/C(Cl)=C(/Cl)S(=O)Cc2ccccc2Cl)cn1 (stereo unspecified)	GPR7 antagonist 40 (no result: OX1R antag-1, TAAR1 antagonist, OX1R antag-2, CHO parental Ca, TAAR1 agonist) | GPR7 antag cf 76 | MCHR1 antagonist 91
O=C(CN1CCN(S(=O)(=O)c2ccc(Br)cc2)CC1)Nc1ccc(F)cc1	GPR7 antagonist 30 | GPR7 antag cf 39 | MCHR1 antagonist 26
CC1CCCN(CCOc2ccc(Br)cc2)C1 (stereo unspecified)	none
Cc1ccc(CN2C(=O)c3ccccc3Sc3ccc(C(=O)NCCCN4CCOCC4)cc32)cc1	GPR7 antagonist 28.9 | GPR7 antag cf 40.0 | MCHR1 antagonist inactive
CC(O)CNCCCOc1ccc(Cl)cc1C(C)(C)C (stereo unspecified)	GPR7 antagonist 21.3 | GPR7 antag cf 38.4 | MCHR1 antagonist 45.5
O=C(/C=C/[C@H]1O[C@@H](n2ccc(=O)[nH]c2=O)[C@H](O)[C@@H]1O)NCc1cccc2ccccc12	none (no result: OX1R antag-1, GPR7 antagonist, OX1R antag-2, CHO parental Ca)
COCCCNC(=O)CN(c1cc(OC)ccc1OC)S(=O)(=O)c1ccccc1	none
O=C(NCCN1CCOCC1)c1cc(Br)ccc1Cl	GPR7 antagonist 29.1 | GPR7 antag cf inactive | MCHR1 antagonist inactive
